In ChEMBL document CHEMBL4400513, “Aurone derivatives as promising antibacterial agents against resistant Gram-positive pathogens” (Eur J Med Chem, 2019):
Values after ≈ are worked out from the molar mass of the structure shown. Active and inactive are the calls of the source. No cut-off for these calls is given here.

Experiments:
Vibrio alginolyticus = experiment: Bactericidal activity against Vibrio alginolyticus in aerobic condition; assay type: functional, organism-based
Summary of the method: (§1)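 MH broth; log-phase bacteria (OD600 ~0.6) diluted to ~10^5 bacteria/mL and exposed to two-fold serial dilutions (0–500 µM; 0.2% DMSO final as vehicle control) at 37 °C, aerobic, 18–24 h. MIC is the lowest concentration preventing visible growth (OD600). MBC is found by streaking 10 µL from no-growth wells onto agar; the MBC is the concentration where ≤1 colony grew. n = 3.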

Fusarium verticillioides = experiment: Antifungal activity against Fusarium verticillioides after 2 to 5 days by two-fold serial dilutions method; assay type: functional
Summary of the method: (§2)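 Broth two-fold serial dilution MIC, 0 to 500 µM (1:2 steps), from 200 mM DMSO stocks; 0.2% DMSO final as vehicle control. Inoculum about 10^5 cells/mL. Strains maintained on potato dextrose agar and in RPMI medium. Plates held at room temperature for 2 to 5 days, OD600 read; MIC = lowest concentration preventing visible growth; independent triplicate.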

Aspergillus flavus [1] = experiment: Antifungal activity against Aspergillus flavus after 2 to 5 days by two-fold serial dilutions method; assay type: functional; summary of the method: as §2
Aspergillus ochraceus [2] = experiment: Fungicidal activity against Aspergillus ochraceus; assay type: functional, organism-based
Summary of the method: (§3)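 Filamentous fungi grown on potato dextrose agar and tested in RPMI medium with two-fold serial dilutions (0–500 µM, 0.2% DMSO final). Plates held at room temperature for 2 to 5 days, then OD600 read; MIC taken as the lowest concentration with no visible growth. The fungicidal endpoint is ≤1 colony after streaking 10 µL of no-growth wells on agar. n = 3.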

Aspergillus niger = experiment: Antifungal activity against Aspergillus niger after 48 hrs by two-fold serial dilutions method; assay type: functional
Summary of the method: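 Two-fold serial dilution MIC, 0 to 500 µM, from 200 mM DMSO stocks; 0.2% DMSO final as vehicle control. Inoculum about 10^5 cells/mL. Organism maintained on potato dextrose agar and in RPMI. Plates incubated 48 h at 35 °C, then OD600 read; MIC taken as lowest concentration with no visible growth; n = 3 independent runs.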

Escherichia coli [3] = experiment: Antimicrobial activity against Escherichia coli MRS after 18 to 24 hrs in aerobic condition by two-fold serial dilutions method; assay type: functional
Summary of the method: (§4)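 Colonies grown overnight (~16 h) in Mueller-Hinton broth at 37 °C, 200 rpm, diluted 1/100 and grown to log phase (OD600 ~0.6), then diluted to ~10^5 bacteria/mL. Exposed to 0 to 500 µM in 1:2 series (0.2% DMSO final control), aerobic, 37 °C, 18–24 h. OD600 read; MIC = lowest concentration without visible growth; n = 3.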

Shigella flexneri [4] = experiment: Bactericidal activity against Shigella flexneri in aerobic condition; assay type: functional, organism-based; summary of the method: as §1
Lactococcus lactis = experiment: Antimicrobial activity against Lactococcus lactis after 18 to 24 hrs in aerobic condition by two-fold serial dilutions method; assay type: functional; summary of the method: as §4
Citrobacter farmeri = experiment: Antimicrobial activity against Citrobacter farmeri after 18 to 24 hrs in aerobic condition by two-fold serial dilutions method; assay type: functional; summary of the method: as §4
Stachybotrys chartarum = experiment: Antifungal activity against Stachybotrys chartarum after 2 to 5 days by two-fold serial dilutions method; assay type: functional; summary of the method: as §2
Shigella flexneri [5] = experiment: Antimicrobial activity against Shigella flexneri after 18 to 24 hrs in aerobic condition by two-fold serial dilutions method; assay type: functional; summary of the method: as §4
Candida albicans = experiment: Antifungal activity against Candida albicans after 2 to 5 days by two-fold serial dilutions method; assay type: functional
Escherichia coli [6] = experiment: Antimicrobial activity against Escherichia coli after 18 to 24 hrs in aerobic condition by two-fold serial dilutions method; assay type: functional; summary of the method: as §4
Arthrobacter gandavensis = experiment: Bactericidal activity against Arthrobacter gandavensis in aerobic condition; assay type: functional, organism-based
Summary of the method: (§5)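 From the MIC plates, 10 µL from each well without growth was streaked onto agar suited to the organism and incubated under that organism's growth conditions. Colonies were then counted; MBC = lowest concentration allowing ≤1 colony, i.e. killing 99.9% of bacteria.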

Clostridium perfringens = experiment: Induction of cell membrane permeability in Clostridium perfringens assessed as membrane integrity after 240 mins in anaerobic condition by propidium iodide staining-based assay relative to control; assay type: functional
Summary of the method: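 Log-phase bacteria resuspended in PBS at about 10^9/mL with propidium iodide 60 µM final, mixed 1:1 with two-fold serial dilutions of compound. Fluorescence (ex 530/em 590 nm) recorded over 240 min at 37 °C anaerobically. Normalised to CTAB 300 µM or nisin at 5× MIC (100% permeabilization); DMSO as vehicle. Triplicate.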

[7] = tested on: Mycolicibacterium smegmatis; experiment: Antimicrobial activity against Mycobacterium smegmatis after 18 to 24 hrs in anaerobic condition by two-fold serial dilutions method; assay type: functional
Clostridium botulinum [8] = experiment: Antimicrobial activity against Clostridium botulinum after 18 to 24 hrs in anaerobic condition by two-fold serial dilutions method; assay type: functional
Vibrio diabolicus = experiment: Antimicrobial activity against Vibrio diabolicus after 18 to 24 hrs in aerobic condition by two-fold serial dilutions method; assay type: functional; summary of the method: as §4
Escherichia coli [9] = experiment: Bactericidal activity against Escherichia coli in aerobic condition; assay type: functional, organism-based; summary of the method: as §5
Enterococcus faecalis [10] = experiment: Antimicrobial activity against Enterococcus faecalis after 18 to 24 hrs in anaerobic condition by two-fold serial dilutions method; assay type: functional
Summary of the method: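 BHI preculture at 37 °C brought to log phase (OD600 ~0.6), then ~10^5 bacteria/mL exposed to 0 to 500 µM (1:2 dilutions, 0.2% DMSO final control). Anaerobic conditions from a gas-pack system, 37 °C, 18–24 h. OD600 read; MIC = lowest concentration with no visible growth; n = 3.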

[11] = tested on: Mycolicibacterium smegmatis; experiment: Bactericidal activity against Mycobacterium smegmatis in anaerobic condition; assay type: functional, organism-based; summary of the method: as §5
Enterococcus faecalis [12] = experiment: Bactericidal activity against Enterococcus faecalis in anaerobic condition; assay type: functional, organism-based; summary of the method: as §5
Acinetobacter baumannii = experiment: Antimicrobial activity against Acinetobacter baumannii after 18 to 24 hrs in aerobic condition by two-fold serial dilutions method; assay type: functional; summary of the method: as §4
Blautia producta = experiment: Antimicrobial activity against Clostridium coccoides after 18 to 24 hrs in anaerobic condition by two-fold serial dilutions method; assay type: functional
Summary of the method: (§6)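 Precultures in BHI broth at 37 °C in an anaerobic cabinet, grown to log phase (OD600 ~0.6), then seeded at ~10^5 bacteria/mL. Two-fold dilutions from 0 to 500 µM, 0.2% DMSO final as control. Plates incubated anaerobically at 37 °C for 18–24 h, OD600 read; MIC = lowest concentration giving no visible growth; independent triplicate.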

Aspergillus ochraceus [13] = experiment: Antifungal activity against Aspergillus ochraceus after 2 to 5 days by two-fold serial dilutions method; assay type: functional; summary of the method: as §2
Clostridium botulinum [14] = experiment: Bactericidal activity against Clostridium botulinum in anaerobic condition; assay type: functional, organism-based
Fusarium oxysporum [15] = experiment: Antifungal activity against Fusarium oxysporum after 2 to 5 days by two-fold serial dilutions method; assay type: functional; summary of the method: as §2
[16] = tested on: Streptococcus thermophilus; experiment: Antimicrobial activity against Streptococcus thermophilus after 18 to 24 hrs in anaerobic condition by two-fold serial dilutions method; assay type: functional; summary of the method: as §6
Klebsiella variicola = experiment: Antimicrobial activity against Klebsiella variicola after 18 to 24 hrs in aerobic condition by two-fold serial dilutions method; assay type: functional; summary of the method: as §4
Fusarium oxysporum [17] = experiment: Fungicidal activity against Fusarium oxysporum; assay type: functional, organism-based; summary of the method: as §3
Penicillium verrucosum = experiment: Fungicidal activity against Penicillium verrucosum; assay type: functional, organism-based; summary of the method: as §3
Aspergillus flavus [18] = experiment: Fungicidal activity against Aspergillus flavus; assay type: functional, organism-based; summary of the method: as §3

COc1cc(/C=C2\Oc3cc(O)cc(O)c3C2=O)ccc1OCc1ccccc1
Activity (Vibrio alginolyticus): Active
MIC (Fusarium verticillioides): > 500 µM
MIC (Aspergillus flavus [1]): > 500 µM
Activity (Aspergillus ochraceus [2]): Active
MIC (Aspergillus niger): > 500 µM
MIC (Escherichia coli [3]): > 500 µM
Activity (Shigella flexneri [4]): Active
MIC (Lactococcus lactis): 31.2 µM (≈ 12.2 µg/mL)
MIC (Citrobacter farmeri): > 500 µM
MIC (Stachybotrys chartarum): > 500 µM
MIC (Shigella flexneri [5]): > 500 µM
MIC (Candida albicans): 125 µM (≈ 48.8 µg/mL)
MIC (Escherichia coli [6]): > 500 µM
Activity (Arthrobacter gandavensis): Active
Activity (Clostridium perfringens): 30%
MIC [7]: > 500 µM
MIC (Clostridium botulinum [8]): 62.5 µM (≈ 24.4 µg/mL)
MIC (Vibrio diabolicus): > 500 µM
Activity (Escherichia coli [9]): Active
MIC (Enterococcus faecalis [10]): 15.6 to 31.2 µM (≈ 6.09 to 12.2 µg/mL)
Activity [11]: Active
Activity (Enterococcus faecalis [12]): Active
MIC (Acinetobacter baumannii): > 500 µM
MIC (Blautia producta): 250 µM (≈ 97.6 µg/mL)
MIC (Aspergillus ochraceus [13]): > 500 µM
Activity (Clostridium botulinum [14]): Active
MIC (Fusarium oxysporum [15]): > 500 µM
MIC [16]: 125 µM (≈ 48.8 µg/mL)
MIC (Klebsiella variicola): > 500 µM
Activity (Fusarium oxysporum [17]): Active
Activity (Penicillium verrucosum): Active
Activity (Aspergillus flavus [18]): Active
